Key:
Assay type in all cases: biochemical
Homo sapiens SAMHD1 [1] = target: T1, Homo sapiens SAMHD1 (Homo sapiens, UniProt Q9Y3Z3); test: Tight-binding inhibition of SAMHD1; conditions: read-out: Ki (Morrison equation, tight-binding); 100 nM SAMHD1, 500 μM dTTP (5×KM), eq. 4 & 5
Homo sapiens SAMHD1 [2] = target: T1, Homo sapiens SAMHD1; test: Lineweaver-Burk plot and mechanism of inhibition of SAMHD1
In short: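 Same GTP/dATP pre-activation and coupled MESG/PNP/Ppx1/PPase system. Final: 100 nM SAMHD1, 10 μM GTP, 500 nM dATP, 5 mM MgCl2. Reactions started with inhibitor (up to 4 μM) premixed into dTTP stocks of 0.625–10 mM. A360 followed for 20 min. Initial rates shown as a double-reciprocal plot and globally fitted to a competitive-inhibition equation for Kis. Mean ± SD of three independent experiments.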

Homo sapiens SAMHD1 [3] = target: T1, Homo sapiens SAMHD1; test: Steady-state kinetics of activated SAMHD1 with dTTP; conditions: read-out: KM of dTTP; 100 nM SAMHD1 activated with GTP and dATP, dTTP 8.4-500 μM
In short: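 Recombinant SAMHD1 (HisTrap, then size-exclusion purified) pre-activated stepwise with GTP then dATP, diluted, and mixed with MESG/PNP/Ppx1/PPase coupling cocktail. Final: 100 nM enzyme, 10 μM GTP, 500 nM dATP, 500 μM MESG, […], 10 nM Ppx1 and PPase. Buffer: HEPES pH 8.0, NaCl, MgCl2, TCEP, glycerol. dTTP 8.4–500 μM. A360 over 20 min. Rates corrected for 3 Pi/dTTP. Michaelis-Menten fit. Three independent experiments.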

T1 sequence (Q9Y3Z3 114-626): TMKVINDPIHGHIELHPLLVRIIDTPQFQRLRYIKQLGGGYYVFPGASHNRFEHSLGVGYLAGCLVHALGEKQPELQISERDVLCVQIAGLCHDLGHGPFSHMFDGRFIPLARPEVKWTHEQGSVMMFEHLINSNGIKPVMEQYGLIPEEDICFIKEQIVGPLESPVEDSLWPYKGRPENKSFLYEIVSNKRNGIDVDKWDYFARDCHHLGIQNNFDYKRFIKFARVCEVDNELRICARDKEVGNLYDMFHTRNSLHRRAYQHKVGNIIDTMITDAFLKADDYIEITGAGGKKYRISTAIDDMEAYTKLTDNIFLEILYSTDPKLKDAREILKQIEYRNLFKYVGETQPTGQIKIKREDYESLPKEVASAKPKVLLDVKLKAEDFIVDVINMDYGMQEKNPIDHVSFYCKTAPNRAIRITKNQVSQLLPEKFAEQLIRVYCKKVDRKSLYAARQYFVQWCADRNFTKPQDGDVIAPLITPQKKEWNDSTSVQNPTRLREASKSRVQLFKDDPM

Structure (SMILES)	Ki (Homo sapiens SAMHD1 [1]) [µM]	Mode of inhibition (Homo sapiens SAMHD1 [2]; double-reciprocal Lineweaver-Burk plot, varied dTTP)	Kis (global inhibition constant, competitive fit) (Homo sapiens SAMHD1 [2]; varied dTTP and dGPNPP (up to 4 μM), global fit) [nM]	Km (Homo sapiens SAMHD1 [3]) [µM]
Nc1nc2c(ncn2[C@H]2C[C@H](O)[C@@H](COP(=O)(O)NP(=O)(O)OP(=O)(O)O)O2)c(=O)[nH]1 [dGPNPP, 2'-Deoxyguanosine-5'-[(α,β)-imido]triphosphate]	0.025 ± 0.007	competitive inhibition	53 ± 7.0	
Nc1ccn([C@H]2C[C@H](O)[C@@H](COP(=O)(O)NP(=O)(O)OP(=O)(O)O)O2)c(=O)n1 [dCPNPP, 2'-Deoxycytidine-5'-[(α,β)-imido]triphosphate]	0.067 ± 0.008			
Cc1cn([C@H]2C[C@H](O)[C@@H](COP(=O)(O)OP(=O)(O)OP(=O)(O)O)O2)c(=O)[nH]c1=O [dTTP, 2’-Deoxythymidine-5’-triphosphate]				102 ± 9.4
